For 16 compounds, IC50, Activity and viability results are on record in ChEMBL document CHEMBL5104120, “Morpholine substituted quinazoline derivatives as anticancer agents against MCF-7, A549 and SHSY-5Y cancer cell lines and mechanistic studies” (RSC Med Chem, 2022).

Data set [1] deals with A549. The data set is described as follows: Antiproliferative activity against human A549 cells assessed as inhibition of cell growth incubated for 48 hrs by MTT assay. As to conditions: A549, 48 h. In kind it is functional, cell-based. The procedure, abridged: (§1)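 Cell lines from NCCS; ~8000 cells/well grown 24 h at 37 °C, 5% CO2, serum-starved 8 h to synchronize, then complete medium restored. Compounds applied at 1, 5, 10 and 25 μM in triplicate for 48 h. MTT added after medium removal, 4 h in dark; formazan dissolved in DMSO, absorbance at 590 nm read as % viability (mean ± S.D.); IC50 in μM.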
In general terms: Tetrazolium dyes change colour on reduction, which living cells bring about.

The test system of data set [2] is MCF7. The data set is described as follows: Antiproliferative activity against human MCF7 cells assessed as inhibition of cell growth incubated for 48 hrs by MTT assay. In kind it is functional, cell-based. As to conditions: MCF7, 48 h. The procedure, abridged:
as §1

In data set [3] the test system is SH-SY5Y. Description: Antiproliferative activity against human SH-SY5Y cells assessed as inhibition of cell growth incubated for 48 hrs by MTT assay. The class given is functional, cell-based. The procedure, abridged:
as §1

Data set [4] deals with HT-29. Description: Antiproliferative activity against human HT-29 cells assessed as inhibition of cell growth incubated for 72 hrs by SRB assay. In kind it is functional, cell-based. Particulars: HT-29, 72 h.
Data set [5] has as its system MCF7. Description: Antiproliferative activity against human MCF7 cells assessed as inhibition of cell growth incubated for 72 hrs by SRB assay. In kind it is functional, cell-based. Particulars: MCF7, 72 h. (In general: In SRB staining, fixed cells bind dye roughly in proportion to their protein.)
A short description of data set [6]: Cytotoxicity against human HEK293 cells assessed as inhibition of cell growth incubated for 48 hrs by MTT assay. In kind it is toxicity, cell-based.
Data set [7] concerns SH-SY5Y. Description: Cell cycle arrest in human SH-SY5Y cells assessed as cells in G0/G1 phase at 10 uM incubated for 48 hrs by PI staining based flow cytometry analysis (reference value: 53.2 %). The class given is functional. For orientation: In flow cytometry, cells or beads pass a laser one at a time.
Data set [8] has as its system SH-SY5Y. Description: Cell cycle arrest in human SH-SY5Y cells assessed as cells in S phase at 10 uM incubated for 48 hrs by PI staining based flow cytometry analysis (reference value: 16.2 %). The class given is functional.
The test system of data set [9] is SH-SY5Y. The data set is described as follows: Cell cycle arrest in human SH-SY5Y cells assessed as cells in G2 phase at 10 uM incubated for 48 hrs by PI staining based flow cytometry analysis (reference value: 31.1 %). The class given is functional.
The subject of data set [10] is SH-SY5Y. The data set is described as follows: Induction of apoptosis in human SH-SY5Y cells assessed as viable cells at 10 uM incubated for 48 hrs by AnnexinV staining based cytofluorimetric analysis (reference value: 98.6 %). Particulars: read-out: Activity. In kind it is functional. The procedure, abridged:
(§2)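 SHSY5Y cells grown in 6-well plates and exposed to compounds at 10 μM for 48 h. Cells plus medium centrifuged at 1200 rpm for 5 min, washed in 1× PBS, then incubated with Annexin V/dead cell reagent 30 min at room temperature in dark. Annexin V […] populations quantified on a Muse cytofluorimetric analyzer.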

Data set [11] has as its system SH-SY5Y. Description: Induction of apoptosis in human SH-SY5Y cells assessed as early apoptotic cells at 10 uM incubated for 48 hrs by AnnexinV staining based cytofluorimetric analysis (reference value: 1.16 %). In kind it is functional. The gist of the method:
as §2

Data set [12] concerns SH-SY5Y. The data set is described as follows: Induction of apoptosis in human SH-SY5Y cells assessed as late apoptotic cells at 10 uM incubated for 48 hrs by AnnexinV staining based cytofluorimetric analysis (reference value: 0.24 %). The class given is functional. The procedure, abridged:
as §2

In data set [13] the test system is SH-SY5Y. The data set is described as follows: Induction of apoptosis in human SH-SY5Y cells assessed as necrotic cells at 10 uM incubated for 48 hrs by AnnexinV staining based cytofluorimetric analysis (reference value: 0 %). In kind it is functional. The gist of the method:
as §2

Data set [14] relates to L1210. Description: Antiproliferative activity against mouse L1210 cells assessed as inhibition of cell growth incubated for 72 hrs by tryphan blue staining. The class given is functional, cell-based. As to conditions: L1210, 72 h.
Data set [15] concerns HeLa. The data set is described as follows: Antiproliferative activity against human HeLa cells assessed as inhibition of cell growth incubated for 72 hrs by tryphan blue staining. The class given is functional, cell-based.
The subject of data set [16] is B16. Description: Antiproliferative activity against mouse B16 cells assessed as inhibition of cell growth incubated for 72 hrs by tryphan blue staining. Particulars: B16, 72 h. The class given is functional, cell-based.
In data set [17] the test system is NIH3T3. Description: Antiproliferative activity against mouse NIH3T3 cells assessed as inhibition of cell growth incubated for 72 hrs by tryphan blue staining. The class given is functional, cell-based. Particulars: NIH3T3, 72 h.

As to `c1ccc(-c2nc(N3CCOCC3)c3ccccc3n2)cc1`, the figures for the IC50 in [1], in [2] and in data set [3] were 9.47 µM, above 25 µM and above 25 µM, respectively.
With `O=C1Nc2ccc(F)cc2/C1=N/Nc1nc(-c2ccccc2)nc2ccccc12`, the concentration for half-maximal inhibition (IC50) in [4] came out at 14.3 µM; in data set [5] it was 7.4 µM.
Take `FC(F)(F)c1ccc(-c2nc(N3CCOCC3)c3ccccc3n2)cc1`: the IC50 in data set [1] was 9.83 µM; in data set [2], 6.69 µM; in [3], 15.8 µM. Moreover, the 50% inhibitory concentration (IC50) at 48 h in data set [6] was above 25 µM.
Take `COc1cc(-c2nc(N3CCOCC3)c3ccccc3n2)cc(OC)c1OC`: the IC50 in data set [1] was 8.55 µM; in [2], 3.15 µM; in data set [3] it was 3.36 µM. Further, the Activity in data set [7] amounted to 62.1%; in data set [8], 14.4%; in data set [9], 24.3%; in [11], 2.71%; in [12] it was 77.6%; in [13] it was 19.2%. Also, the viability at 10 µM in data set [10] stood at 0.42%.
With `Oc1ccc(-c2nc(N3CCOCC3)c3ccccc3n2)cc1`, the IC50 in data set [1] is 12.5 µM; in data set [2] it was 5.57 µM; in data set [3], 20.7 µM. The IC50 at 48 h in data set [6] is above 25 µM.
Take `c1ccc2[nH]c(-c3nc(N4CCOCC4)c4ccccc4n3)cc2c1`: the results for the half-inhibitory concentration (IC50) in data set [1], in data set [2] and in data set [3] were 11.5 µM, above 25 µM and 14.5 µM, respectively.
On the same counts, the results for `CSc1ccc(-c2nc(N3CCOCC3)c3ccccc3n2)cc1` are 17.7 µM, 10.1 µM and 24.3 µM.
`O=[N+]([O-])c1ccc(-c2nnc3c4cc(Cl)ccc4nc(N4CCOCC4)n23)s1`: the IC50 in [14] worked out at 0.58 µM; in data set [15], 6.43 µM; in data set [16] it was 0.24 µM; in data set [17], 2.74 µM.
For `COc1ccc(-c2nc(N3CCOCC3)c3ccccc3n2)cc1`, the IC50 in data set [1] was 20.8 µM; in data set [2], 5.01 µM; in data set [3], above 25 µM. Moreover, in data set [6], the half-maximal inhibitory concentration (IC50) at 48 h was above 25 µM.
`N#Cc1ccc(-c2nc(N3CCOCC3)c3ccccc3n2)cc1`: the IC50 in data set [1] was 11.1 µM; in data set [2] it was above 25 µM; in [3], above 25 µM.
As for `CC(C)c1ccc(-c2nc(N3CCOCC3)c3ccccc3n2)cc1`, the IC50 in data set [1] was determined as 9.5 µM; in data set [2], 10.5 µM; in data set [3], 15.2 µM.
The like results for `Fc1ccccc1-c1nc(N2CCOCC2)c2ccccc2n1` were, in that order, 10.8 µM, above 25 µM and above 25 µM.
In the case of `CN(C)c1ccc(-c2nc(N3CCOCC3)c3ccccc3n2)cc1`, the values for the concentration for half-maximal inhibition (IC50) in [1], in data set [2] and in data set [3] were 10.4 µM, 6.44 µM and 9.54 µM, respectively. The 50% inhibitory concentration (IC50) at 48 h in data set [6] is above 25 µM. Moreover, the Activity is on record as 59% in data set [7]; 15.3% in [8]; 26.2% in data set [9]; 2.23% in data set [11]; 78.2% in data set [12]; 19% in data set [13]. For the same compound, the viability at 10 µM in data set [10] stood at 0.55%.
Consider `Fc1cccc(Cl)c1-c1nc(N2CCOCC2)c2ccccc2n1`, for which the results for the half-inhibitory concentration (IC50) in data set [1], in [2] and in [3] were 17.8 µM, above 25 µM and 22 µM, respectively.
The like results for `Cc1ccc(-c2nc(N3CCOCC3)c3ccccc3n2)cc1` were, in that order, 18.9 µM, 4.93 µM and 18 µM.
For `COc1cc2c(c(OC)c1OC)-c1ccc(OC)c(=O)cc1[C@@H](NC(C)=O)CC2` [COLCHICINE], the values for the IC50 in data set [1], in data set [2] and in [3] were 5.13 µM, 5.19 µM and 7.89 µM, respectively. In addition, the half-inhibitory concentration (IC50) at 48 h in [6] was above 25 µM.

The term IC50 denotes the point on the concentration scale where inhibition reaches its midpoint.
